Results reported in ChEMBL document CHEMBL1671663, “In vivo characterization of the peptide deformylase inhibitor LBM415 in murine infection models” (Antimicrob Agents Chemother, 2009).
Converted amounts (≈) assume the structure as drawn. The source made the active and inactive calls. The rule behind the calls is not given here.

How the values were obtained:
Streptococcus pneumoniae [1] = experiment: Antimicrobial activity against multiple drug resistant Streptococcus pneumoniae ATCC 700677 infected in po dosed BALB/c mouse administered twice daily for 3 days; type: functional; details: ATCC 700677, po, 72 h
In short: (§1)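 Female BALB/c mice (19–23 g) infected intraperitoneally with ATCC 700677 from a 5-h Todd-Hewitt–30% horse serum log culture, suspended in 5% hog mucin, 1.5 × 10^7 to 2 × 10^7 CFU/mouse. Groups of 5–6, typically three dose levels; vehicle controls. Dosed 1, 5, 17, 27, 42, 51 h post-infection. ED50 from day-8 survival by probit analysis, with 95% CI.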

Staphylococcus aureus [2] = experiment: Antimicrobial activity against methicillin-susceptible Staphylococcus aureus ATCC 49951 by broth microdilution method; type: functional
In short: (§2)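 MICs determined by broth microdilution following CLSI guidelines. Inocula came from overnight Mueller-Hinton broth (ATCC 49951, NB01021) or overnight Trypticase soy agar culture (ATCC 6301). ATCC 6303 and ATCC 700677 came from a 5-h log culture in Todd-Hewitt broth–30% horse serum.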

Staphylococcus aureus [3] = experiment: Antimicrobial activity against methicillin-susceptible Staphylococcus aureus ATCC 13709 by broth microdilution method; type: functional
In short: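 MIC by broth microdilution following CLSI guidelines.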

Staphylococcus aureus [4] = experiment: Antimicrobial activity against methicillin-resistant Staphylococcus aureus NB01021 by broth microdilution method; type: functional; in short: as §2
Streptococcus pneumoniae [5] = experiment: Antimicrobial activity against Streptococcus pneumoniae ATCC 6301 by broth microdilution method; type: functional; in short: as §2
Streptococcus pneumoniae [6] = experiment: Antimicrobial activity against Streptococcus pneumoniae ATCC 6303 by broth microdilution method; type: functional; in short: as §2
Streptococcus pneumoniae [7] = experiment: Antimicrobial activity against multiple drug-resistant Streptococcus pneumoniae ATCC 700677 by broth microdilution method; type: functional; in short: as §2
Staphylococcus aureus [8] = experiment: Antimicrobial activity against methicillin-resistant Staphylococcus aureus NB01021 infected in po dosed BALB/c mouse administered 0, 4, 23 hrs post infection; type: functional
In short: (§3)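 Female BALB/c mice (19–23 g) infected intraperitoneally with MRSA NB01021 in 5% hog gastric mucin, 2.1 × 10^7 to 2.8 × 10^7 CFU/mouse (0.3 ml), 10–100× minimal lethal dose. Three dose levels, groups of 5–6; vehicle controls. Treatment 0, 4 and 23 h post-infection. Observed 8 days; ED50 with 95% CI by probit analysis of day-8 survival.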

Streptococcus pneumoniae [9] = experiment: Antimicrobial activity against multiple drug resistant Streptococcus pneumoniae ATCC 700677 infected in sc dosed BALB/c mouse administered twice daily for 3 days; type: functional; details: ATCC 700677, sc, 72 h; in short: as §1
Streptococcus pneumoniae [10] = experiment: Antimicrobial activity against Streptococcus pneumoniae ATCC 6303 infected in BALB/c mouse pneumonia model assessed as reduction in lung bacterial load at 80 mg/kg, po administered twice daily 3 days starting 16 hrs post infection; type: functional
In short: (§4)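 Anesthetized (ketamine/xylazine) female BALB/c mice (19 to 22 g) inoculated intranasally with 50 µl log-phase culture (1.4 × 10^5 CFU/mouse). Oral treatment, six mice per group, at 16, 27, 40, 51, 64 and 75 h postinfection; vehicle controls. Lungs harvested one day after last dose, homogenized, plated; log10 CFU/lung. Deaths assigned 9 log10 CFU/lung; Kruskal-Wallis with Dunn's test versus control.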

Streptococcus pneumoniae [11] = experiment: Antimicrobial activity against Streptococcus pneumoniae ATCC 6303 infected in BALB/c mouse pneumonia model assessed as reduction in lung bacterial load at 40 mg/kg, po administered twice daily 3 days starting 16 hrs post infection; type: functional; in short: as §4
Streptococcus pneumoniae [12] = experiment: Antimicrobial activity against Streptococcus pneumoniae ATCC 6303 infected in BALB/c mouse pneumonia model assessed as complete eradication of bacteria at 40 mg/kg, po administered twice daily 3 days starting 16 hrs post infection; type: functional, organism-based; parameters: dose 40 mg/kg; in short: as §4
Streptococcus pneumoniae [13] = experiment: Antimicrobial activity against Streptococcus pneumoniae ATCC 6303 infected in po dosed BALB/c mouse pneumonia model assessed as complete eradication of bacteria administered twice daily 3 days starting 16 hrs post infection; type: functional; in short: as §4
Staphylococcus aureus [14] = experiment: Antimicrobial activity against multiple drug resistant Staphylococcus aureus NB01021 infected in immunocompetent NMRI mouse soft tissue infection model assessed as reduction in thigh bacterial load at 5.6 mg/kg, po administered thrice a day for 2 days; type: functional
In short: (§5)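 Thigh infection: 50 µl of freshly prepared NB01021 suspension (3.8 × 10^6 CFU/thigh) injected intramuscularly into the left hind thigh of female NMRI mice (20–23 g). Oral doses at 0, 4, 8, 24, 28, 32 h; vehicle controls. Thighs excised 18 h after last dose, homogenized in saline and plated on blood agar (detection limit 100 CFU/thigh). Medians compared to controls by Mann-Whitney rank sum test.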

Staphylococcus aureus [15] = experiment: Antimicrobial activity against multiple drug resistant Staphylococcus aureus NB01021 infected in immunocompetent NMRI mouse soft tissue infection model assessed as reduction in thigh bacterial load at 16.7 mg/kg, po administered thrice a day for 2 days; type: functional; in short: as §5
Staphylococcus aureus [16] = experiment: Antimicrobial activity against multiple drug resistant Staphylococcus aureus NB01021 infected in immunocompetent NMRI mouse soft tissue infection model assessed as reduction in thigh bacterial load at 50 mg/kg, po administered thrice a day for 2 days; type: functional; in short: as §5
Mus musculus [17] = experiment: Drug concentration at time zero in CD1 mouse at 5 mg/kg, iv by liquid chromatography/mass spectroscopy; type: ADME, organism-based; parameters: dose 5 mg/kg, route intravenous; details: in vivo
In short: (§6)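 CD1 mice given 20 mg/kg p.o. or 5 mg/kg i.v.; blood sampled from three mice per time point, first at 0.083 h (i.v.) or 0.25 h (p.o.), last at 24 h. Plasma separated by centrifugation (10,000 rpm, 10 min, 4°C), stored at −80°C, assayed by LC/MS. Mean concentration-time course used for parameters; F from ratio of dose-normalized AUCs; C0 extrapolated from i.v. curve.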

Streptococcus pneumoniae [18] = experiment: Antimicrobial activity against Streptococcus pneumoniae ATCC 6303 infected in BALB/c mouse pneumonia model assessed as reduction in lung bacterial load at 20 mg/kg, po administered twice daily 3 days starting 16 hrs post infection; type: functional; in short: as §4
[19] = AUC in CD1 mouse at 5 mg/kg, iv by liquid chromatography/mass spectroscopy; type: ADME, organism-based; parameters: dose 5 mg/kg, route intravenous; details: plasma; in short: as §6
[20] = Clearance in CD1 mouse at 5 mg/kg, iv by liquid chromatography/mass spectroscopy; type: ADME, organism-based; parameters: dose 5 mg/kg, route intravenous; details: in vivo; in short: as §6
[21] = Volume of distribution at steady state in CD1 mouse at 5 mg/kg, iv by liquid chromatography/mass spectroscopy; type: ADME, organism-based; parameters: dose 5 mg/kg, route intravenous; details: in vivo, read-out: Vdss; in short: as §6
[22] = AUC in CD1 mouse at 20 mg/kg, po by liquid chromatography/mass spectroscopy; type: ADME, organism-based; parameters: dose 20 mg/kg, route oral; details: plasma; in short: as §6
Mus musculus [23] = experiment: Cmax in CD1 mouse at 20 mg/kg, po by liquid chromatography/mass spectroscopy; type: ADME, organism-based; parameters: dose 20 mg/kg, route oral; details: in vivo; in short: as §6
[24] = Tmax in CD1 mouse at 20 mg/kg, po by liquid chromatography/mass spectroscopy; type: ADME, organism-based; parameters: dose 20 mg/kg, route oral; details: in vivo; in short: as §6
Staphylococcus aureus [25] = experiment: Antimicrobial activity against methicillin susceptible Staphylococcus aureus ATCC 49951 infected in po dosed NMRI mouse treated 1 and 5 hrs post infection; type: functional; details: ATCC 49951, po
In short: (§7)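 Intraperitoneal infection (0.3 ml/mouse, 10 to 100 times minimal lethal dose) with inoculum in 0.86% NaCl; ATCC 49951 grown overnight in Mueller-Hinton broth (1.7 × 10^7 to 2.2 × 10^7 CFU/mouse), ATCC 13709 in tryptic soy broth (7.3 × 10^7 to 2 × 10^8 CFU/mouse). Groups of 5 to 6 mice, typically three doses, treated 1 and 5 h postinfection; vehicle controls. ED50 by probit analysis of day-8 survival.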

Staphylococcus aureus [26] = experiment: Antimicrobial activity against methicillin susceptible Staphylococcus aureus ATCC 49951 infected in sc dosed NMRI mouse treated 1 and 5 hrs post infection; type: functional; details: ATCC 49951, sc; in short: as §7
Staphylococcus aureus [27] = experiment: Antimicrobial activity against methicillin susceptible Staphylococcus aureus ATCC 13709 infected in po dosed NMRI mouse treated 1 and 5 hrs post infection; type: functional; details: ATCC 13709, po; in short: as §7
Staphylococcus aureus [28] = experiment: Antimicrobial activity against methicillin-resistant Staphylococcus aureus NB01021 infected in sc dosed BALB/c mouse administered 0, 4, 23 hrs post infection; type: functional; in short: as §3
[29] = Bioavailability in CD1 mouse at 20 mg/kg, po by liquid chromatography/mass spectroscopy; details: in vivo
Streptococcus pneumoniae [30] = experiment: Antimicrobial activity against Streptococcus pneumoniae ATCC 6301 infected in po dosed NMRI mouse administered thrice daily for 4 days; details: ATCC 6301, po, 96 h

Row | Compound | ED50 (Streptococcus pneumoniae [1]) [mg/kg] | MIC (Staphylococcus aureus [2]) [µg/mL] | MIC (Staphylococcus aureus [3]) [µg/mL] | MIC (Staphylococcus aureus [4]) [µg/mL] | MIC (Streptococcus pneumoniae [5]) [µg/mL] | MIC (Streptococcus pneumoniae [6]) [µg/mL] | MIC (Streptococcus pneumoniae [7]) [µg/mL] | ED50 (Staphylococcus aureus [8]) [mg/kg] | ED50 (Staphylococcus aureus [25]) [mg/kg] | ED50 (Staphylococcus aureus [26]) [mg/kg] | ED50 (Staphylococcus aureus [27]) [mg/kg] | ED50 (Streptococcus pneumoniae [30]) [mg/kg] | further results
1 | CC[C@H]1OC(=O)[C@H](C)C(=O)[C@H](C)[C@@H](O[C@@H]2O[C@H](C)C[C@H](N(C)C)[C@H]2O)[C@](C)(OC)C[C@@H](C)C(=O)[C@H](C)[C@H]2N(CCCCn3cnc(-c4cccnc4)c3)C(=O)O[C@]12C [TELITHROMYCIN] | 13.2 | 0.25 (≈ 0.308 µM) | ≤ 0.125 | > 64 | ≤ 0.125 | ≤ 0.125 | ≤ 0.25 |  |  |  |  |  | 
2 | CCCC[C@H](CN(O)C=O)C(=O)N1CCC[C@H]1C(=O)Nc1ccc(F)c[n+]1[O-] | 36.6 | 0.125 (≈ 0.315 µM) | 4 (≈ 10.1 µM) | 2 (≈ 5.05 µM) | 0.125 (≈ 0.315 µM) | 2 (≈ 5.05 µM) | 0.5 (≈ 1.26 µM) | 5.9 | 2.3 | 1.1 | 13.2 | 6.4 | ED50 (Streptococcus pneumoniae [9]): 4.8 mg/kg; log10cfu (Streptococcus pneumoniae [10]): 2.3; log10cfu (Streptococcus pneumoniae [11]): <2; Activity (Streptococcus pneumoniae [12]): Active; ED50 (Streptococcus pneumoniae [13]): 23.3 mg/kg; log10cfu (Staphylococcus aureus [14]): 6.3; log10cfu (Staphylococcus aureus [15]): 5.6; log10cfu (Staphylococcus aureus [16]): 3.6; Drug uptake (Mus musculus [17]): 5361 ng/mL; log10cfu (Streptococcus pneumoniae [18]): 5.1; AUC [19]: 2690 ng·h/mL; clearance [20]: 30.8 mL/min/kg; Vd [21]: 3.12 L/kg; AUC [22]: 5700 ng·h/mL; Cmax (Mus musculus [23]): 4250 ng/mL; Tmax [24]: 30 min; ED50 (Staphylococcus aureus [28]): 0.7 mg/kg; bioavailability [29]: 53%
3 | CC1(C)S[C@@H]2[C@H](NC(=O)[C@H](N)c3ccc(O)cc3)C(=O)N2[C@H]1C(=O)O [AMOXICILLIN] |  | 0.5 (≈ 1.37 µM) | 1 (≈ 2.74 µM) | 128 (≈ 350 µM) | 0.03 (≈ 0.0821 µM) | 0.03 (≈ 0.0821 µM) | 4 (≈ 10.9 µM) | > 50 |  |  |  |  | 
4 | CC[C@H]1OC(=O)[C@H](C)[C@@H](O[C@H]2C[C@@](C)(OC)[C@@H](O)[C@H](C)O2)[C@H](C)[C@@H](O[C@@H]2O[C@H](C)C[C@H](N(C)C)[C@H]2O)[C@](C)(OC)C[C@@H](C)C(=O)[C@H](C)[C@@H](O)[C@]1(C)O [CLARITHROMYCIN] | > 60 | 1 (≈ 1.34 µM) | 0.5 (≈ 0.668 µM) | > 64 | 0.015 (≈ 0.0201 µM) | 0.03 (≈ 0.0401 µM) | 32 (≈ 42.8 µM) |  | 7.7 | 1.2 | 8.7 | 2.1 | 
